# Bioassay records: PubChem, several laboratories
# Many of the other results were omitted from the sample, so hits are more common in it than they were.
# L major viab – Leishmania major promastigote growth inhibition; Leishmania major promastigotes, resazurin fluorescence viability; inhibition, % at 10 µM; hit rate 9% among 200,000; AID 1063; in the data active = inhibition above about 50%;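 also: promastigotes grown with compound for 44 hours at 28 °C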
# T cruzi repl – T. cruzi replication inhibition; T. cruzi beta-gal in NIH3T3, luminescence, 90 h; inhibition, % (no concentration beside the values); hit rate 1.4% among 300,000; AID 1885;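 active = mean inhibition across valid replicates above about 55%, limit read from the data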;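 also: signal also drops with host cell toxicity which is not excluded here; 0% = plate median of DMSO wells and 100% = zero luminescence signal; higher percent means less beta-gal luminescence so fewer parasites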
#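 Incubation – ≥90 h infection period, 3 h prior cell attachment · System – NIH/3T3 fibroblasts plus reporter T. cruzi · Doses – compound pinned at 50 nL/well, DMSO · Read-out basis – percent inhibition of parasite-derived β-gal signal · Signal – luminescent β-galactosidase signal after 60 min lysis · Also added – 5000 T. cruzi trypomastigotes/well · Medium – Low-serum DMEM with 2% FBS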
# HSF1 activator – increases HSF-1 driven luciferase reporter signal; NIH3T3-HGL HSF-1 luciferase reporter, MG132, 8 h; 100% = twice DMSO control signal; activation, % at 9 µM; hit rate 1.7% among 300,000; AID 504408;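 active = mean replicate activation of at least 50% with a set share of replicates each reaching 50%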;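 also: 0% = median of the neutral control wells and 100% = twice that signal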
# HSF1 inhib – HSF1 inhibition; NIH3T3-HGL HSE-luciferase, MG132-induced, luminescence 8 h; active compounds read low; activity change, negative = inhibition, % at 7.5 µM (by protocol); hit rate 0.77% among 300,000; AID 2098;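 active = more than half of replicate wells show activity change below -50%, luminescence cut by over half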;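 also: luciferase reports HSF-1 transcriptional activity via heat shock element; 0% = median of DMSO wells and -100% = zero luminescence signal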
# Hsp70 activator – switches on Hsp70 transcription; HeLa Hsp70 promoter luciferase reporter, luminescence; scaled: vehicle 0, proteasome-inhibitor control 100%; activation, % at 10 µM; hit rate 0.04% among 200,000; AID 1203;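 active = activation above the mean across all tested compounds plus 3 SD, cutoff set per campaign, cut at about 5.5% in these data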;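 also: 100% = MG132 at 30 µM as the positive control and 0% = DMSO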
# * marks the source's active call; other numbers are inactive results; u = inconclusive; x = no result shown.
SMILES,L major viab,T cruzi repl,HSF1 activator,HSF1 inhib,Hsp70 activator
Cc1ccc(S(=O)(=O)c2ccc(Cl)cc2)cc1S(=O)(=O)NC(C)C(=O)O (stereo not given),52.0*,4.4,1.8,-2.3,0.1
FC(F)(F)c1cccc(Cc2noc(CN3CCCC(OCc4ccccn4)C3)n2)c1 (stereo not given),-10.7,10.1,-5.3,5.0,-0.4
COC(=O)c1cn(CC(=O)Nc2ccccc2C)c2ccccc12,x,4.0,2.8,-2.3,x
Cn1cc(C=O)c(-c2ccc3c(c2)OCCCO3)n1,x,-5.3,89.1*,41.5,x
CCN(CC)CCNc1c2c(c(C#N)c3nc4ccccc4n13)CCCC2,95.5*,63.4*,9.3,-5.6,-0.1
O=C(Cc1ccccc1F)NC1CCCc2ccccc21 (stereo not given),x,-0.9,15.0,2.6,x
C/C(=N\NC(=O)Cc1c[nH]c2ccccc12)c1ccc2ccccc2c1,54.6*,-14.9,12.3,-5.3,0.2
CCCc1ccc(C2C3=C(CC(C)(C)CC3=O)NC3=C2C(=O)c2ccccc23)cc1 (stereo not given),87.8*,45.0,7.7,30.9,-0.5
COc1ccc(C=O)cc1Cn1ccnc1C,-5.7,3.8,-77.4,-77.1*,0.1
Cc1cc(C)c2nc(N(CCCN(C)C)C(=O)c3ccc4c(c3)CCCC4)sc2c1,x,58.5*,7.8,-5.3,x
CCOC(=O)c1c(-c2ccccc2)oc2ccc(O)c(CN3CCN(C)CC3)c12,88.7*,0.0,24.4,16.2,-0.5
Cc1ccc(Cl)cc1N1CCN(C(=O)c2ccc(NS(=O)(=O)c3c(C)noc3C)cc2)CC1,96.4*,34.6,37.3,4.9,0.0
Cc1ccc2c(c1)c1c(c(=O)n(-c3ccccc3C)c(=O)n1CC(=O)NCC1CCCO1)n2C (stereo not given),x,7.8,12.7,0.9,x
CC(=O)Nc1ccc(SCC(=O)c2cc(C)n(Cc3cccs3)c2C)cc1,26.3,10.7,-75.0,-69.4*,-0.4
COc1cc(N)ccc1C(=O)O,-10.1,-6.6,-61.8,-59.6*,-0.4
COc1ccc(-c2[nH]c(-c3cccc(OC)c3)nc2SCC(=O)NC2CCCC2)cc1,58.5*,0.9,-13.3,1.0,-0.2
CCN(CC)S(=O)(=O)c1ccc(NC(=O)c2cc(C(=O)OC)cc([N+](=O)[O-])c2)cc1,29.8,u,-4.7,4.4,-0.1
COc1ccccc1NCc1nnc(-c2ccccc2)o1,x,-4.8,-2.3,-3.7,x
Cc1cc(N/N=C/c2ccc(O)c(C)c2O)nc(-c2ccccc2O)n1,93.1*,58.8*,-61.9,-59.2*,-0.2
CC1(C)CC(NS(=O)(=O)c2ccc3ccccc3c2)CC(C)(C)N1,x,9.0,-24.2,0.0,x
CCOc1ccccc1NC(=O)CCS(=O)(=O)c1ccc(OC)cc1,-5.0,-0.5,-21.3,-4.7,-0.3
CCOc1ccc(-c2cn(-c3ccc(OC)cc3)c(SC)n2)cc1,51.4*,-14.6,61.7*,37.9,0.4
CC(C)NCC(O)COCCOc1ccc(Br)cc1 (stereo not given),13.3,63.3*,-4.0,-0.7,0.0
Cc1cccc(OCCn2cnc(Cl)c2Cl)c1,x,3.1,3.3,3.4,x
CCSc1ccc(-c2nn(-c3ccccc3)cc2/C=C(/C#N)C(=O)NCCCOC)cc1,4.9,x,x,x,-0.4
SMILES,L major viab,T cruzi repl,HSF1 activator,HSF1 inhib,Hsp70 activator
CCC1CCCCN1Cc1nc(Cc2ccccc2Cl)no1 (stereo not given),x,13.7,-13.4,-3.3,x
O=C(Nc1ccc(NC(=O)c2cccc([N+](=O)[O-])c2)cc1)c1cccc([N+](=O)[O-])c1,x,19.0,-6.5,2.1,x
Nc1c(C(=O)NCc2ccc(F)cc2)c2nc3ccccc3nc2n1CCCN1CCOCC1,100.3*,24.0,12.6,-3.5,0.1
c1ccc2c(CN3CCSCC3)cccc2c1,x,-6.6,-12.6,-2.5,x
c1ccc(CN2CCN(CCOCCOc3ccc4c(c3)CCC4)CC2)cc1,-1.9,40.5,8.6,-1.4,-0.3
Cc1nc2ccccc2n1/N=C/c1ccc([N+](=O)[O-])s1,100.4*,38.7,18.3,7.7,-0.2
S=C(NCc1ccccc1)NNc1nc2ccccc2[nH]1,34.4,12.6,10.0,1.9,-0.1
Cc1cc([N+](=O)[O-])ccc1-c1ccc(/C=N/NC(=O)c2ccc(Br)o2)o1,x,24.4,-13.6,-13.7,x
N#C/C(=C/c1ccco1)c1nc2ccccc2s1,57.0*,-4.3,99.7*,43.9,0.3
CN(C)CCCN(C(=O)COc1ccc(Cl)cc1)c1nc2c(F)cccc2s1,0.1,80.0*,17.2,-11.6,-0.1
O=[N+]([O-])c1ccc(S(=O)(=O)N2CCN=C2SCc2cccnc2)cc1,14.0,25.1,20.2,2.5,-0.2
CCOCCN1CCN(c2c(C)c(C)nc3cc(-c4cc(OC)cc(OC)c4)nn23)CC1,82.8*,9.9,39.1,5.2,-0.5
COc1ccc(NC(=O)c2nc3nccc(C)n3n2)cn1,2.4,-5.2,2.9,-1.4,0.0
COc1ccc(C2CC(c3ccccc3OC(C)=O)=NN2C(=O)/C=C/c2ccccc2)cc1 (stereo not given),97.1*,2.3,25.8,20.1,-0.4
Cc1sc(NC(=O)Cc2ccc3c(c2)OCO3)nc1-c1ccc2c(c1)CCN2C(=O)c1ccccc1F,98.9*,56.1*,-15.0,-18.5,-0.2
CCc1cc2c(SCC#N)ncnc2s1,24.2,10.0,79.9*,19.0,0.8
CCOc1ccc(S(=O)(=O)N2CC(=O)Nc3ccccc32)cc1,x,-12.7,-28.1,-10.7,x
O=C1CC(c2ccco2)CC(O)=C1C=Nc1cc(Cl)ccc1O (stereo not given),0.9,-2.9,69.4*,45.0,-0.6
Oc1ccccc1-c1nc(NC2CCCC2)c2ccccc2n1,x,27.4,-6.8,-6.9,x
O=C(/C=C/c1ccc(OCCCF)cc1)N1CCN(Cc2ccccc2)CC1,x,13.6,61.3*,8.5,x
CC(C)C(OC(=O)CN1C(=O)c2ccccc2C1=O)C(=O)NC1CCCCC1 (stereo not given),x,-1.1,0.8,-5.0,x
CCN(CC(=O)Nc1ccc(NC(C)=O)cc1)Cc1c(O)ccc2cc(Br)ccc12,x,18.2,127.1*,100.9,x
Cc1ccc(N=CC2=C(O)CC(c3ccco3)CC2=O)cc1 (stereo not given),-6.2,-4.2,72.2*,63.2,-0.2
CCCCCOc1ccc(N2C(=O)CC(N(O)c3ccccc3)C2=O)cc1 (stereo not given),-1.3,-0.9,40.1,14.8,0.2
CSc1nnc(C)c(=O)n1COC(=O)/C=C/c1ccccc1,4.3,-6.8,21.5,6.3,0.0
CC(C)CN(C(=O)c1ccc(S(=O)(=O)N2CCCC2)cc1)C1CCS(=O)(=O)C1 (stereo not given),x,7.3,1.2,-2.2,x
